Source: ChEMBL document CHEMBL4689842, “EUbOPEN Chemogenomics Library wave 1” (2021)

System: HEK-293T
Experiment: Multiplex assay against HEK293T;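 as to Population Tubulin-Different-Phenotype (%): share of the cells with healthy nuclei that show this phenotype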
Format: toxicity, cell-based
Settings: human
Summary of the method: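 Hoechst33342, BioTracker Green Microtubule Cytoskeleton Dye, MitoTracker Red and Annexin V Alexa Fluor 680 were added to live cells at seeding, and imaging on a CQ1 microscope at 37°C and 5% CO2 followed compound addition. Gating by CellPathfinder machine learning separated cells into Hoechst high-intensity objects or normal cells, then normal cells into healthy, pyknosed or fragmented nuclei, then pyknosed cells into mitotic or apoptotic. Per cents of healthy-nucleus cells are reported for the tubulin, mitochondrial-mass and membrane-permeability phenotypes.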

[1] = 12 h, 1 µM, compound concentration 1 uM, replicate 1
[2] = 12 h, 1 µM, compound concentration 1 uM, replicate 2
[3] = 12 h, 10 µM, compound concentration 10 uM, replicate 1
[4] = 12 h, 10 µM, compound concentration 10 uM, replicate 2
[5] = 24 h, 1 µM, compound concentration 1 uM, replicate 1
[6] = 24 h, 1 µM, compound concentration 1 uM, replicate 2
[7] = 24 h, 10 µM, compound concentration 10 uM, replicate 1
[8] = 24 h, 10 µM, compound concentration 10 uM, replicate 2
[9] = 48 h, 1 µM, compound concentration 1 uM, replicate 1
[10] = 48 h, 1 µM, compound concentration 1 uM, replicate 2
[11] = 48 h, 10 µM, compound concentration 10 uM, replicate 1
[12] = 48 h, 10 µM, compound concentration 10 uM, replicate 2

Cl.N#Cc1ccc2[nH]cc(CCCCN3CCN(c4ccc5oc(C(N)=O)cc5c4)CC3)c2c1 [VILAZODONE HYDROCHLORIDE]
Population Apoptotic (%) [1]: 53% | Population Healthy Nuclei (%) [1]: 49% | Population Hoechst High Intensity Objects (%) [1]: 9% | Population Membrane Permeable-Phenotype (%) [1]: 1% | Population Mitochondria Different-Phenotype (%) [1]: 93% | Population Mitotic Cells (%) [1]: 46% | Population Normal (%) [1]: 90% | Population Pyknosed Nuclei (%) [1]: 44% | Population Tubulin-Different-Phenotype (%) [1]: 78% | Total Cell Count [1]: 364 | Population Apoptotic (%) [2]: 20% | Population Fragmented Nuclei (%) [2]: 6% | Population Healthy Nuclei (%) [2]: 32% | Population Hoechst High Intensity Objects (%) [2]: 3% | Population Membrane Permeable-Phenotype (%) [2]: 6% | Population Mitochondria Different-Phenotype (%) [2]: 67% | Population Mitotic Cells (%) [2]: 79% | Population Normal (%) [2]: 96% | Population Pyknosed Nuclei (%) [2]: 61% | Population Tubulin-Different-Phenotype (%) [2]: 69% | Total Cell Count [2]: 138 | Population Apoptotic (%) [3]: 93% | Population Healthy Nuclei (%) [3]: 8% | Population Hoechst High Intensity Objects (%) [3]: 25% | Population Membrane Permeable-Phenotype (%) [3]: 0% | Population Mitochondria Different-Phenotype (%) [3]: 100% | Population Mitotic Cells (%) [3]: 6% | Population Normal (%) [3]: 74% | Population Pyknosed Nuclei (%) [3]: 78% | Population Tubulin-Different-Phenotype (%) [3]: 92% | Total Cell Count [3]: 198 | Population Apoptotic (%) [4]: 82% | Population Fragmented Nuclei (%) [4]: 12% | Population Healthy Nuclei (%) [4]: 16% | Population Hoechst High Intensity Objects (%) [4]: 23% | Population Membrane Permeable-Phenotype (%) [4]: 23% | Population Mitochondria Different-Phenotype (%) [4]: 84% | Population Mitotic Cells (%) [4]: 17% | Population Normal (%) [4]: 76% | Population Pyknosed Nuclei (%) [4]: 70% | Population Tubulin-Different-Phenotype (%) [4]: 96% | Total Cell Count [4]: 199 | Population Apoptotic (%) [5]: 52% | Population Fragmented Nuclei (%) [5]: 6% | Population Healthy Nuclei (%) [5]: 58% | Population Hoechst High Intensity Objects (%) [5]: 6% | Population Membrane Permeable-Phenotype (%) [5]: 3% | Population Mitochondria Different-Phenotype (%) [5]: 87% | Population Mitotic Cells (%) [5]: 47% | Population Normal (%) [5]: 93% | Population Pyknosed Nuclei (%) [5]: 34% | Population Tubulin-Different-Phenotype (%) [5]: 71% | Total Cell Count [5]: 412 | Population Apoptotic (%) [6]: 32% | Population Fragmented Nuclei (%) [6]: 5% | Population Healthy Nuclei (%) [6]: 43% | Population Hoechst High Intensity Objects (%) [6]: 5% | Population Membrane Permeable-Phenotype (%) [6]: 2% | Population Mitochondria Different-Phenotype (%) [6]: 60% | Population Mitotic Cells (%) [6]: 67% | Population Normal (%) [6]: 94% | Population Pyknosed Nuclei (%) [6]: 50% | Population Tubulin-Different-Phenotype (%) [6]: 58% | Total Cell Count [6]: 165 | Population Apoptotic (%) [7]: 98% | Population Fragmented Nuclei (%) [7]: 19% | Population Healthy Nuclei (%) [7]: 5% | Population Hoechst High Intensity Objects (%) [7]: 21% | Population Membrane Permeable-Phenotype (%) [7]: 0% | Population Mitochondria Different-Phenotype (%) [7]: 100% | Population Mitotic Cells (%) [7]: 1% | Population Normal (%) [7]: 78% | Population Pyknosed Nuclei (%) [7]: 74% | Population Tubulin-Different-Phenotype (%) [7]: 100% | Total Cell Count [7]: 215 | Population Apoptotic (%) [8]: 92% | Population Fragmented Nuclei (%) [8]: 10% | Population Healthy Nuclei (%) [8]: 12% | Population Hoechst High Intensity Objects (%) [8]: 25% | Population Membrane Permeable-Phenotype (%) [8]: 11% | Population Mitochondria Different-Phenotype (%) [8]: 94% | Population Mitotic Cells (%) [8]: 7% | Population Normal (%) [8]: 74% | Population Pyknosed Nuclei (%) [8]: 76% | Population Tubulin-Different-Phenotype (%) [8]: 94% | Total Cell Count [8]: 186 | Population Apoptotic (%) [9]: 32% | Population Healthy Nuclei (%) [9]: 75% | Population Hoechst High Intensity Objects (%) [9]: 7% | Population Membrane Permeable-Phenotype (%) [9]: 2% | Population Mitochondria Different-Phenotype (%) [9]: 51% | Population Mitotic Cells (%) [9]: 67% | Population Normal (%) [9]: 92% | Population Pyknosed Nuclei (%) [9]: 15% | Population Tubulin-Different-Phenotype (%) [9]: 57% | Total Cell Count [9]: 639 | Population Apoptotic (%) [10]: 33% | Population Fragmented Nuclei (%) [10]: 9% | Population Healthy Nuclei (%) [10]: 68% | Population Hoechst High Intensity Objects (%) [10]: 4% | Population Membrane Permeable-Phenotype (%) [10]: 6% | Population Mitochondria Different-Phenotype (%) [10]: 32% | Population Mitotic Cells (%) [10]: 66% | Population Normal (%) [10]: 95% | Population Pyknosed Nuclei (%) [10]: 22% | Population Tubulin-Different-Phenotype (%) [10]: 51% | Total Cell Count [10]: 263 | Population Apoptotic (%) [11]: 94% | Population Fragmented Nuclei (%) [11]: 27% | Population Healthy Nuclei (%) [11]: 0% | Population Hoechst High Intensity Objects (%) [11]: 16% | Population Membrane Permeable-Phenotype (%) [11]: 0% | Population Mitochondria Different-Phenotype (%) [11]: 100% | Population Mitotic Cells (%) [11]: 5% | Population Normal (%) [11]: 83% | Population Pyknosed Nuclei (%) [11]: 72% | Population Tubulin-Different-Phenotype (%) [11]: 0% | Total Cell Count [11]: 248 | Population Apoptotic (%) [12]: 95% | Population Fragmented Nuclei (%) [12]: 13% | Population Healthy Nuclei (%) [12]: 12% | Population Hoechst High Intensity Objects (%) [12]: 30% | Population Membrane Permeable-Phenotype (%) [12]: 17% | Population Mitochondria Different-Phenotype (%) [12]: 88% | Population Mitotic Cells (%) [12]: 4% | Population Normal (%) [12]: 69% | Population Pyknosed Nuclei (%) [12]: 73% | Population Tubulin-Different-Phenotype (%) [12]: 94% | Total Cell Count [12]: 191
